Reference: ChEMBL document CHEMBL4513216, “Probing the Open Global Health Chemical Diversity Library for Multistage-Active Starting Points for Next-Generation Antimalarials” (ACS Infect Dis, 2020)

Test: Toxicity liver stage against HepG2, at 10uM
Type: cell-based
Parameters: test concentration 10 uM, cell line HepG2-A16-CD81EGFP
Settings: human, HepG2-A16-CD81EGFP cells; read-out: INHIBITION
Procedure, shortened: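 Uninfected HepG2-A16-CD81EGFP cells, 3 × 10^3 per well, 1536-well, plated on prespotted compound at 10 μM final, parasite-free screening media added to match infected plates; puromycin 10 μM positive, DMSO 0.5% negative; run in parallel with 48 h PbLuc assay at 37 °C, 5% CO2; viability by CellTiter-Glo luminescence, normalized to controls.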

Row | Structure (SMILES) | cytotoxicity at 10 µM [%]
1 | O=C(O)c1ccnc(SCC(=O)c2ccccc2)c1 | -3.78
2 | CSCC[C@@H](CO)NC(=O)c1sc(-c2ccccc2Cl)nc1C | 14.3
3 | Cc1[nH]nc(-c2ccc(F)cc2)c1CC(=O)NCC1CCOCC1 | -0.707
4 | CCOC(=O)N1CCNC(c2cccs2)C1 (configuration not stated) | -147
5 | Cn1cc(N2C[C@@H]3CN(S(=O)(=O)C4CC4)C[C@@H]3C2=O)cn1 | 1.86
6 | CNC(=O)c1cc2c(nc1NCC1CC1)CCNCC2 | -0.966
7 | COC(=O)CC1CCN(C(=O)c2ccccc2-n2nnnc2C)CC1 | -7.27
8 | CCc1ccc(-n2nnc(C(=O)O)c2-c2ccccn2)cc1 | -1.92
9 | OCCNc1nc(NCCc2ccccc2)nc2nccnc12 | 5.91
10 | CCCS(=O)(=O)Nc1ccc2c(c1)OCC(C)(C)C(=O)N2C | -10.8
11 | Cc1c[nH]c(C2CCCN(C(=O)CCc3c(C)n[nH]c3C)C2)n1 (configuration not stated) | 4.88
12 | Cc1cc(NCC2CCCCC2)n2ncnc2n1 | -2.1
13 | COc1cccc(CN(C)CCCn2cnc3c(N)ncnc32)c1 | -2.63
14 | O=S(=O)(N1CCCCCC1)N1CCCN(CC2CCCO2)CC1 (configuration not stated) | 0.863
15 | Cc1nc(CNC2(C(=O)OC(C)(C)C)CCCC2)oc1C | -0.457
16 | CCOCCN1CCN(CC(=O)NC2(C#N)CCCC2)CC1C (configuration not stated) | 5.33
17 | OC1(CNc2ccc(Br)cn2)CCOCC1 | 6.91
18 | Cc1ccc(C(=O)NC2CCCN(CC(N)=O)C2)c(=O)[nH]1 (configuration not stated) | 0.601
19 | CS(=O)(=O)NCc1cccc(COC2CCCCC2)c1 | 3.12
20 | COCc1ccccc1C(=O)OCc1noc(C)n1 | 7.01
21 | CCOc1ccc(Cl)c(C(=O)NC(C(N)=O)c2ccccc2)n1 (configuration not stated) | -0.425

Row | Structure (SMILES) | cytotoxicity at 10 µM [%]
22 | Cc1cc(CN(C)CC2CC(C3CCCCC3)=NO2)no1 (configuration not stated) | 22.4
23 | CS(=O)(=O)c1ccc2c(c1)N(C(=O)c1cccc(F)c1)CCC2 | 8.05
24 | O=C(Cc1csc(-c2ccccn2)n1)NCCCN1CCCCCC1=O | 1.16
25 | Cc1cc(C)cc(NC(=O)Cc2c(C)nc3c(c2C)c(=O)[nH]n3C)c1 | 10.6
26 | CCc1nnc(CN2CCN(C(C)=O)CC2)o1 | 4.39
27 | COCCOCC(C)NC(=O)COc1nn(C)c2nc(C)cc(C)c12 (configuration not stated) | -3.85
28 | CCc1n[nH]c(C2CN(C(=O)Cc3ccc(C)nc3)CCO2)n1 (configuration not stated) | 6.97
29 | O=C(NCCc1nnc2n1CCC2)NCC1(c2ccc(F)cc2)CC1 | -2.23
30 | CC(C)n1cc(CN2CCCN(C(=O)c3cccnc3O)CC2)cn1 | 4.29
31 | CN(Cc1ccc2c(c1)OCO2)Cc1nc(Cc2ccccc2)no1 | -2.59
32 | CC(C)CC(NC(=O)c1ccn(C)c(=O)c1)c1ccccc1 (configuration not stated) | -6.76
33 | COCCSc1ccc(C(C)NC(=O)Nc2cccnc2)cc1 (configuration not stated) | 12.3
34 | CC(C)N(Cc1ccc(Cl)c(Cl)c1)C(=O)Cn1cncn1 | 4.19
35 | O=C(NCCC(=O)N1CCCC1)c1ccc(SCc2cccnc2)cc1 | 8.95
36 | O=C(CCc1nccs1)N1CCC(N2CCNC2=O)CC1 | -9.86
37 | Cc1nc(C)n(CC2CCCN2CC(=O)NCCc2ccccc2)n1 (configuration not stated) | -16.5
38 | O=C(c1cocn1)N1C[C@H]2CCC[C@@]2(COCc2cccnc2)C1 | 7.35
39 | COCCN1C[C@H]2[C@@H](C1)N(C(=O)c1cccc(OC)c1)CC[C@H]2OC | 3.56
40 | CC(C)C1CN(c2ncccn2)CCC(=O)N1CC1CC1 (configuration not stated) | 0.0666
41 | Fc1cccnc1Oc1cc(F)c(CN2CCCC2)c(F)c1 | -7.32
42 | O=C(c1ccc(-c2cccc3c2CCNC3)o1)N1CCCC1 | 3.34

Row | Structure (SMILES) | cytotoxicity at 10 µM [%]
43 | c1c(-c2nc(CN3CCOCC3)no2)nnn1CC1CCCCC1 | 3.15
44 | Cc1cc(C)n(CC(C)NC(=O)c2cc(C(C)C)on2)n1 (configuration not stated) | 0.5
45 | Cc1nc[nH]c1C(=O)N1CCCC2(C1)C(=O)N(C)c1ccccc12 (configuration not stated) | -6.01
46 | OC1(CNCCN2CCCc3ccccc32)CCNC1 (configuration not stated) | 7.03
47 | Cc1nn(C)cc1-c1ccnc(N2CCN(c3ccccc3)C(=O)C2)n1 | -7.57
48 | COCCC(=O)N1CCCC(CCC(=O)NCc2cccc(OC)c2)C1 (configuration not stated) | 23.1
49 | Cc1noc(C)c1CCCNC(=O)C1CCN(C(=O)C2CC2)CC1 | 1.23
50 | Cc1cc(CN2CCC(C3CCN(CCc4ccccc4)CC3)C2)[nH]n1 (configuration not stated) | 9.2
51 | COc1cc(-c2nccn2CCn2cccn2)cc2c1OCO2 | -3.81
52 | C[C@@H]1CN(C(=O)C2(Cn3cccn3)CC2)C[C@@]1(O)C1CCC1 | 1.56
53 | Cc1ccccc1N1CCN(C(=O)CSc2ccncc2)CC1=O | 6.71
54 | COc1ccc(S(=O)(=O)N[C@H]2CN(C(C)=O)C[C@@H]2C2CC2)cc1C | 4.57
55 | OCC1(CC2CC2)CCCN(Cc2cnc(N3CCOCC3)nc2)C1 (configuration not stated) | -0.274
56 | CCN(Cc1cnn(CC)c1)C(=O)CN1C(=O)CCc2ccccc21 | -2.17
57 | CCN(CCn1cccn1)C(=O)CN1C(=O)OC[C@@H]1c1ccccc1 | -12.1
58 | COCCN1CCCC2(CCN(Cc3noc(C4CCCC4)n3)C2)C1=O (configuration not stated) | 3.96
59 | CCCn1cnnc1CNC(=O)C1COc2c(cccc2OC)C1 (configuration not stated) | -1.26
60 | Cn1ccnc1CN1CCC(CCC(=O)Nc2ccccc2Cl)CC1 | -3.73
61 | CC(CO)CN(Cc1ccccc1)Cc1c[nH]cn1 (configuration not stated) | 6.04
62 | CN(C)C(=O)c1nc(CN2CC(Cc3ccccc3)CC2=O)no1 (configuration not stated) | -0.849
63 | CC(C)OCCCNC(=O)[C@@]12CNC[C@@H]1CN(S(C)(=O)=O)C2 | 6.99

Row | Structure (SMILES) | cytotoxicity at 10 µM [%]
64 | CN(Cc1ncc[nH]1)C(=O)C(C)(C)NC(=O)c1cccs1 | 11.6
65 | O=C(CCN1CCOC(CNc2cccnn2)C1)NC1CCCCC1 (configuration not stated) | 3.09
66 | O=C(c1cc(C2CC2)[nH]n1)N1CCN(Cc2ccc3c(c2)OCO3)CC1 | -2.32
67 | CCNC(=O)NC(=O)CNC(C)(C)c1ccc2c(c1)OCCO2 | -19.7
68 | CCc1nnc2n1CCN(Cc1ncc(-c3ccccc3)o1)C2 | -3.98
69 | c1ccc(Cn2cc(CNCC3CNc4ccnn4C3)cn2)cc1 (configuration not stated) | -11.6
70 | N#Cc1ccc(OCCN2CCc3cncnc3C2)cc1 | -9.96
71 | Cc1noc(C)c1CS(=O)(=O)CC(=O)N1CCc2sccc2C1 | -17
72 | Cc1csc(N2CCCN(CCC(=O)NC(N)=O)CC2)n1 | -24.2
73 | O=C(NCc1ccc(-n2cncn2)nc1)c1cc(Cl)c2c(c1)OCCO2 | -16.5
74 | COc1ccc(CNC(=O)Nc2cccnc2OC)cc1O | -26.3
75 | CN(Cc1ccc(-n2cccn2)cc1)CC1CCCN1c1cccnn1 (configuration not stated) | -3.98
76 | Cc1cnn(CC2CCCN2C(=O)CCc2ccc3c(c2)OCO3)c1 (configuration not stated) | -19
77 | Cc1noc(C)c1C(=O)N1CCCN(Cc2cscn2)CC1 | -1.56
78 | CCN1CC2(CC1=O)CN(Cc1cnn(C)c1)CCN(C(=O)C(C)C)C2 (configuration not stated) | -15
79 | O=C(Nc1cnccn1)[C@@H]1COC[C@H]2CN(C3CCCC3)C[C@H]21 | -21.9
80 | CC(C)OCc1ncn2c1CN(Cc1ccc(F)cc1)CCC2 | 1.39
81 | O=C(Nc1cccnc1)[C@H]1C[C@H]2CN(C(=O)NC3CCCC3)C[C@@H]1O2 | 2.96
82 | CCOC(=O)N1CCC(n2cc3[nH]cccc-3c2=O)CC1 | 3.6
